The source made the active and inactive calls. No cut-off for these calls is given here.

The species entered for one experiment is Homo sapiens. The experiment in a line: Antiinflammatory activity in human PMNC assessed as inhibition of proliferation upto 10 uM. The format is functional.
For `C=C[C@](C)(CCC=C(C)C)O[C@@H]1O[C@H](CO[C@@H]2O[C@@H](C)[C@H](OC(=O)/C=C\c3ccc(O)cc3)[C@@H](O[C@@H]3O[C@@H](C)[C@H](O)[C@@H](O)[C@H]3O)[C@H]2O)[C@@H](O)[C@H](O)[C@H]1O`, the result was inactive.
For `C=C[C@](C)(CCC=C(C)C)O[C@@H]1O[C@H](CO[C@@H]2O[C@@H](C)[C@H](OC(=O)/C=C/c3ccc(O)cc3)[C@@H](O[C@@H]3O[C@@H](C)[C@H](O)[C@@H](O)[C@H]3O)[C@H]2O)[C@@H](O)[C@H](O)[C@H]1O`, the outcome was inactive.

Tested on in a further experiment: not listed separately
In words: Antiinflammatory activity in human PMNC assessed as inhibition of proliferation. The format is functional. The method, boiled down:
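In vitro antiproliferation assay on human mononuclear cells (T lymphocytes, B lymphocytes and macrophages) isolated from peripheral blood. Compounds were tested at up to 100 µM, and activity was expressed as IC50.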
As a reminder, the IC50 is the concentration that inhibits the measured activity by half. With `C[C@@H]1CC[C@]2(C(=O)O)CC[C@]3(C)C(=CC[C@@H]4[C@@]5(C)C[C@@H](O)[C@@H](O)C(C)(C)[C@@H]5CC[C@]43C)[C@@H]2[C@]1(C)O` [EUSCAPHIC ACID], the IC50 is 28.8 µM.
On to `C[C@@H]1CC[C@]2(C(=O)O)CC[C@]3(C)C(=CC[C@@H]4[C@@]5(C)[C@H](O)[C@@H](O)C(=O)C(C)(C)[C@@H]5CC[C@]43C)[C@@H]2[C@]1(C)O`, for which the IC50 worked out at 26.9 µM.
Still for that read-out and setting: under `C[C@@H]1CC[C@]2(C(=O)O)CC[C@]3(C)C(=CC[C@@H]4[C@@]5(C)[C@H](O)C(=O)[C@H](O)C(C)(C)[C@@H]5CC[C@]43C)[C@@H]2[C@]1(C)O` stands 32.5 µM; under `C[C@@H]1CC[C@]2(C(=O)O)CC[C@]3(C)C(=CC[C@@H]4[C@@]5(C)C[C@@H](O)C(=O)C(C)(C)[C@@H]5CC[C@]43C)[C@@H]2[C@]1(C)O`, 40 µM; under `C[C@@H]1CC[C@]2(C(=O)O)CC[C@]3(C)C(=CC[C@@H]4[C@@]5(C)CC(=O)[C@H](O)C(C)(C)[C@@H]5CC[C@]43C)[C@@H]2[C@]1(C)O`, 38.1 µM.

The values above are taken from ChEMBL document CHEMBL1155717, “Monoterpene glycosides and triterpene acids from Eriobotrya deflexa” (J Nat Prod, 2001).
